Laboratory results from ChEMBL document CHEMBL2150886, “Synthesis of [3β-acetoxy-urs-12-en-28-oyl]-1-monoglyceride and investigation on its anti tumor effects against BGC-823” (Bioorg Med Chem, 2011).

Legend:
[1] = test system: HT-29; test: Cytotoxicity against human HT-29 cells incubated for 48 hrs by MTT assay; format: functional, cell-based; details: HT-29, 48 h
Procedure, shortened: (§1)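 Cells were grown in RPMI-1640 with 10% heat-inactivated FCS at 37 °C under 5% CO₂, seeded at 5 × 10³ per well and left 24 h. Compounds in DMSO were diluted in medium to 0.5% final DMSO; controls received 0.5% DMSO. Exposure was 24–72 h, followed by MTT for 4 h, formazan dissolved in DMSO, and A570. Six wells per sample; IC₅₀ taken at 50% inhibition; ≥3 repeats.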

[2] = test system: BGC-823; test: Cytotoxicity against human BGC823 cells by MTT assay; format: functional, cell-based; procedure, shortened: as §1
[3] = test system: HepG2; test: Cytotoxicity against human HepG2 cells incubated for 48 hrs by MTT assay; format: functional, cell-based; details: HepG2, 48 h; procedure, shortened: as §1
[4] = Cytotoxicity against human GES-1 cells incubated for 48 hrs by MTT assay; format: cell-based; details: GES1, 48 h; procedure, shortened: as §1
[5] = test system: Mus musculus; test: Toxicity in human BGC823 cells xenografted nude mouse assessed as body weight changes at 8 mg/kg, iv treated 3 times on day 1, day 4 and day 7 post tumor implant (reference value: 20.79 +/- 1.29 grams); format: organism-based, BGC-823; design: dose 8 mg/kg, route intravenous; details: in vivo
[6] = test system: Mus musculus; test: Toxicity in human BGC823 cells xenografted nude mouse assessed as body weight changes at 8 mg/kg, iv treated on day 1 post tumor implant (reference value: 19.69 +/- 1.21 grams); format: organism-based, BGC-823; design: dose 8 mg/kg, route intravenous; details: in vivo
[7] = test system: Mus musculus; test: Toxicity in human BGC823 cells xenografted nude mouse assessed as body weight changes at 8 mg/kg, iv treated […] on day 1, 4, 7, 10, 13 and day 16 post tumor implant (reference value: 20.12 +/- 1.52 grams); format: organism-based, BGC-823; design: dose 8 mg/kg, route intravenous; details: in vivo
[8] = test system: BGC-823; test: Antitumor activity against human BGC823 cells xenografted in nude mouse assessed as reduction in tumor volume at 8 mg/kg, iv dosed 5 times; format: functional; design: scale not given: the % may be the effect or the level left
Procedure, shortened: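 Male nude mice (5 weeks, 18–22 g) inoculated subcutaneously with 1 × 10⁷ BGC-823 cells. At about 200 mm³ tumours, animals were randomised into four groups of eight. Each received 0.2 mL iv by tail vein; controls got 0.9% saline. Tumour volume was measured daily as 0.5 × length × width²; tumours were weighed at the end. Values are mean ± SD, n = 8.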

[9] = test system: Mus musculus; test: Toxicity in human BGC823 cells xenografted nude mouse assessed as body weight changes at 8 mg/kg, iv treated 5 times on day 1, 4, 7, 10 and day 13 post tumor implant (reference value: 20.21 +/- 1.83 grams); format: organism-based, BGC-823; design: dose 8 mg/kg, route intravenous; details: in vivo
[10] = test system: Mus musculus; test: Toxicity in human BGC823 cells xenografted nude mouse assessed as body weight changes at 8 mg/kg, iv treated 2 times on day 1 and day 4 post tumor implant (reference value: 20.58 +/- 1.35 grams); format: organism-based, BGC-823; design: dose 8 mg/kg, route intravenous; details: in vivo
[11] = test system: Mus musculus; test: Toxicity in human BGC823 cells xenografted nude mouse assessed as body weight changes at 8 mg/kg, iv treated 4 times on day 1, 4, 7 and 10 post tumor implant (reference value: 20.54 +/- 1.45 grams); format: organism-based, BGC-823; design: dose 8 mg/kg, route intravenous; details: in vivo

SMILES | IC50 [1] [µM] | IC50 [2] [µM] | IC50 [3] [µM] | IC50 [4] [µM] | Activity [5] [g] | Activity [6] [g] | Activity [7] [g] | Activity [8] [%] | Activity [9] [g] | Activity [10] [g] | Activity [11] [g]
CC(=O)O[C@H]1CC[C@]2(C)[C@H]3CC=C4[C@@H]5[C@@H](C)[C@H](C)CC[C@]5(C(=O)OCCO)CC[C@@]4(C)[C@]3(C)CC[C@H]2C1(C)C | 23.6 | 17.2 | 29.8 | 137 |  |  |  |  |  |  | 
C[C@H]1[C@H](C)CC[C@]2(C(=O)O)CC[C@]3(C)C(=CC[C@@H]4[C@@]5(C)CC[C@H](O)C(C)(C)[C@@H]5CC[C@]43C)[C@H]12 [URSOLIC ACID] | 26.3 | 23 |  | 93.8 |  |  |  |  |  |  | 
CC(=O)O[C@H]1CC[C@]2(C)[C@H]3CC=C4[C@@H]5[C@@H](C)[C@H](C)CC[C@]5(C(=O)O)CC[C@@]4(C)[C@]3(C)CC[C@H]2C1(C)C [O-ACETYLURSOLIC ACID] | 23.9 | 19.4 | 37.7 | 92.9 |  |  |  |  |  |  | 
CC(=O)O[C@H]1C(=O)[C@@]2(C)[C@H]([C@H](OC(=O)c3ccccc3)[C@]3(O)C[C@H](OC(=O)[C@H](O)[C@@H](NC(=O)c4ccccc4)c4ccccc4)C(C)=C1C3(C)C)[C@]1(OC(C)=O)CO[C@@H]1C[C@@H]2O [PACLITAXEL] | < 10 | 33.1 |  | 106 | 19.7 | 18.76 | 20.25 | 15.2 | 20.17 | 19.72 | 20.13
C[C@H]1[C@H](C)CC[C@]2(C(=O)OCC(O)CO)CC[C@]3(C)C(=CC[C@@H]4[C@@]5(C)CC[C@H](O)C(C)(C)[C@@H]5CC[C@]43C)[C@H]12 (some centres undefined) |  | 20.5 | 44.2 | 154 |  |  |  |  |  |  | 
